The subject of series [1] is Enterococcus faecium. Description: Antibacterial activity against vancomycin-resistant Enterococcus faecium SR7917 after 20 hrs by broth microdilution method. The class given is functional. The note with it: SR7917, 20 h. The procedure, abridged: (§1)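 MIC by broth microdilution following NCCLS guidance in cation-adjusted Mueller-Hinton broth. Compounds tested as serial 2-fold dilutions, tested up to 64 μg/mL. Each well inoculated with 5 × 10^4 CFU of the strain in 0.1 mL. Incubation at 35 °C for 20 h, after which the MIC was scored.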

Series [2] concerns Enterococcus faecium. Description: Antibacterial activity against Enterococcus faecium ATCC 19434 after 20 hrs by broth microdilution method. The class given is functional. The note with it: ATCC 19434, 20 h. The procedure, abridged:
as §1
(In general: Dilution methods test growth across graded concentrations, often in twofold steps.)

Series [3] concerns Enterococcus faecalis. Description: Antibacterial activity against Enterococcus faecalis ATCC 29212 after 20 hrs by broth microdilution method. The series is classed as functional. The following applies: ATCC 29212, 20 h. The method in brief: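 MIC by NCCLS broth microdilution in cation-adjusted Mueller-Hinton broth with serial 2-fold compound dilutions. Inoculum 5 × 10^4 CFU per strain in 0.1 mL. Incubated 35 °C for 20 h before scoring.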

Series [4] concerns Staphylococcus aureus. In words: Antibacterial activity against methicillin-resistant Staphylococcus aureus SR3637 after 20 hrs by broth microdilution method. The class given is functional. The following applies: SR3637, 20 h. The method in brief: as §1
For series [5], the system named is Enterococcus faecalis. In words: Antibacterial activity against vancomycin-resistant Enterococcus faecalis SR7914 after 20 hrs by broth microdilution method. The class given is functional. The note with it: SR7914, 20 h. The method in brief:
as §1

Series [6] has as its system HepG2. Description: Cytotoxicity against human HepG2 cells after 48 hrs by WST-8 assay. The note with it: hepg2, 48 h. The class given is cell-based.
Series [7] deals with Staphylococcus aureus. Description: Antibacterial activity against methicillin-susceptible Staphylococcus aureus ATCC 29213 after 20 hrs by broth microdilution method. The series is classed as functional. The note with it: ATCC 29213, 20 h. The procedure, abridged:
as §1

Series [8] has as its target T1, Phospho-N-acetylmuramoyl-pentapeptide-transferase (Bacillus subtilis (strain 168), UniProt Q03521).
T1 sequence (Q03521 whole entry): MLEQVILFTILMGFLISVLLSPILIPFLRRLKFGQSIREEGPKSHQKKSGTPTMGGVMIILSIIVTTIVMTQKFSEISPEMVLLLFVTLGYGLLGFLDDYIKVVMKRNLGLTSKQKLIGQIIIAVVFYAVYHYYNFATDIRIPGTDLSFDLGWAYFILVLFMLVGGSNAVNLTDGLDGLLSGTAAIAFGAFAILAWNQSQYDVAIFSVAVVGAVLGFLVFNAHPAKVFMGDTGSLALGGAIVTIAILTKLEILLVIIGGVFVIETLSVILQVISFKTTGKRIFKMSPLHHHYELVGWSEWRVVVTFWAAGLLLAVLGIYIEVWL
In words: Inhibition of purified Bacillus subtilis MraY assessed as incorporation of MurNAc-[14C]pentapeptide into lipid 1 after 30 mins. The method in brief:
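Purified B. subtilis MraY. Final mix: 100 mM Tris-HCl pH 7.5, 40 mM MgCl2, 1.1 mM C55-P, 250 mM NaCl, 0.25 mM UDP-MurNAc-[14C]pentapeptide (337 Bq), 8.4 mM N-lauroyl sarcosine. Incubated 30 min at 37 °C. Substrate and lipid I separated by silica TLC and quantified by radioactivity scanning. IC50 calculated relative to an inhibitor-free control.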

Each structure is given as a SMILES string. ≈ marks a conversion by molar mass, not a printed value. Where only a bound is given, the exact number is not on record here.

By MIC is commonly meant the smallest concentration in the dilution series that meets the test's criterion for growth inhibition. The low end stands for a more susceptible organism, the high end for a less susceptible organism. For orientation: IC50 means the midpoint of a concentration-inhibition curve.

As for `CCCCOc1ccc(-c2ccc(CC[C@@H](NC(=O)[C@@H](NC(=O)N[C@H](C(=O)O)C(C)C)[C@@H]3CCNC(=N)N3)C(=O)NCCCN[C@H](C(=O)O)[C@H](O[C@@H]3O[C@H](CN)[C@@H](O)[C@H]3O)C3O[C@@H](n4ccc(=O)[nH]c4=O)[C@H](O)[C@@H]3O)cc2)cc1` (single isomer, unassigned), the MIC amounted to 8 µg/mL (≈ 7.19 µM) in series [1]; 4 µg/mL (≈ 3.6 µM) in series [2]; 32 µg/mL (≈ 28.8 µM) in series [3]; 64 µg/mL (≈ 57.5 µM) in series [4]; 64 µg/mL (≈ 57.5 µM) in series [5]; 64 µg/mL (≈ 57.5 µM) in series [7]. For the same compound, in series [6], the Activity result is “Non-toxic”.
Take `CCCCOc1ccc(-c2ccc(CC[C@H](NC(=O)[C@@H](NC(=O)N[C@H](C(=O)O)C(C)C)[C@@H]3CCNC(=N)N3)C(=O)NCCCN[C@H](C(=O)O)[C@H](O[C@@H]3O[C@H](CN)[C@@H](O)[C@H]3O)C3O[C@@H](n4ccc(=O)[nH]c4=O)[C@H](O)[C@@H]3O)cc2)cc1` (single isomer, unassigned): the MIC in series [1] came out at 32 µg/mL (≈ 28.8 µM); in series [2] it was 16 µg/mL (≈ 14.4 µM); in series [3], 16 µg/mL (≈ 14.4 µM); in series [4] it was 32 µg/mL (≈ 28.8 µM); in series [5], 64 µg/mL (≈ 57.5 µM); in series [7], 16 µg/mL (≈ 14.4 µM). Also, the Activity entry in series [6] is on record as “Non-toxic”.
Turning to `CC(C)C[C@@H](NC(=O)[C@@H](NC(=O)N[C@H](C(=O)O)C(C)C)[C@@H]1CCN=C(N)N1)C(=O)NCCCN[C@H](C(=O)O)[C@H](O[C@@H]1O[C@H](CN)[C@@H](O)[C@H]1O)C1O[C@@H](n2ccc(=O)[nH]c2=O)[C@H](O)[C@@H]1O` (single isomer, unassigned), the MIC in series [1], in series [2], in series [3], in series [4], in series [5] and in series [7] was > 64 µg/mL in each case. Also, the IC50 in series [8] was found to be 90 nM.
In the case of `CCCCCCOc1ccc(-c2ccc([C@H](NC(=O)[C@@H](NC(=O)N[C@H](C(=O)O)C(C)C)[C@@H]3CCNC(=N)N3)C(=O)NCCCN[C@H](C(=O)O)[C@H](O[C@@H]3O[C@H](CN)[C@@H](O)[C@H]3O)C3O[C@@H](n4ccc(=O)[nH]c4=O)[C@H](O)[C@@H]3O)cc2)cc1` (single isomer, unassigned), the MIC in series [1] was 4 µg/mL (≈ 3.6 µM); in series [2], 4 µg/mL (≈ 3.6 µM); in series [3], 8 µg/mL (≈ 7.19 µM); in series [4], 8 µg/mL (≈ 7.19 µM); in series [5] it was 8 µg/mL (≈ 7.19 µM); in series [7] it was 4 µg/mL (≈ 3.6 µM). In addition, in series [6], the Activity result is recorded as “Non-toxic”.
In the case of `CC(C)[C@H](NC(=O)N[C@H](C(=O)N[C@H](CCCCCCCc1ccc(-c2ccccc2)cc1)C(=O)NCCCN[C@H](C(=O)O)[C@H](O[C@@H]1O[C@H](CN)[C@@H](O)[C@H]1O)C1O[C@@H](n2ccc(=O)[nH]c2=O)[C@H](O)[C@@H]1O)[C@@H]1CCNC(=N)N1)C(=O)O` (single isomer, unassigned), the minimal inhibitory concentration (MIC) in series [1] amounted to 4 µg/mL (≈ 3.6 µM); in series [2] it was 4 µg/mL (≈ 3.6 µM); in series [3], 8 µg/mL (≈ 7.21 µM); in series [4] it was 16 µg/mL (≈ 14.4 µM); in series [5], 16 µg/mL (≈ 14.4 µM); in series [7] it was 8 µg/mL (≈ 7.21 µM). Further, the Activity result in series [6] is reported as “Non-toxic”.
For the compound `CN[C@H](CC(C)C)C(=O)N[C@H]1C(=O)N[C@@H](CC(N)=O)C(=O)N[C@H]2C(=O)N[C@H]3C(=O)N[C@H](C(=O)N[C@H](C(=O)O)c4cc(O)cc(O)c4-c4cc3ccc4O)[C@H](O)c3ccc(c(Cl)c3)Oc3cc2cc(c3O[C@@H]2O[C@H](CO)[C@@H](O)[C@H](O)[C@H]2O[C@H]2C[C@](C)(N)[C@H](O)[C@H](C)O2)Oc2ccc(cc2Cl)[C@H]1O` [VANCOMYCIN], the MIC in series [1] was > 64 µg/mL; in series [3] it was 1 µg/mL (≈ 0.69 µM); in series [5], > 64 µg/mL.
Turning to `CCCCCCOc1ccc(-c2ccc([C@@H](NC(=O)[C@@H](NC(=O)N[C@H](C(=O)O)C(C)C)[C@@H]3CCNC(=N)N3)C(=O)NCCCN[C@H](C(=O)O)[C@H](O[C@@H]3O[C@H](CN)[C@@H](O)[C@H]3O)C3O[C@@H](n4ccc(=O)[nH]c4=O)[C@H](O)[C@@H]3O)cc2)cc1` (single isomer, unassigned), the minimum inhibitory concentration (MIC) in series [1] stood at 8 µg/mL (≈ 7.19 µM); in series [2], 4 µg/mL (≈ 3.6 µM); in series [3], 16 µg/mL (≈ 14.4 µM); in series [4] it was 16 µg/mL (≈ 14.4 µM); in series [5] it was 16 µg/mL (≈ 14.4 µM); in series [7] it was 16 µg/mL (≈ 14.4 µM). The Activity entry in series [6] was “Non-toxic”.
For the compound `CCCCCCCCCCCCN[C@H](C(=O)O)[C@H](O[C@@H]1O[C@H](CN)[C@@H](O)[C@H]1O)[C@H]1O[C@@H](n2ccc(=O)[nH]c2=O)[C@H](O)[C@@H]1O`, the MIC in series [1] was 64 µg/mL (≈ 104 µM); in series [2] it was 64 µg/mL (≈ 104 µM); in series [3], 32 µg/mL (≈ 51.9 µM); in series [4] it was > 64 µg/mL; in series [5], 64 µg/mL (≈ 104 µM); in series [7], > 64 µg/mL. In addition, in series [8], the IC50 amounted to 5000 nM.
`CC(C)C[C@H](NC(=O)[C@@H](NC(=O)N[C@H](C(=O)O)C(C)C)[C@@H]1CCNC(=N)N1)C(=O)NCCCN[C@H](C(=O)O)[C@H](O[C@@H]1O[C@H](CN)[C@@H](O)[C@H]1O)[C@H]1O[C@@H](n2ccc(=O)[nH]c2=O)[C@H](O)[C@@H]1O` [MURAMYCIN D2]: the MIC in series [1], in series [2], in series [3], in series [4], in series [5] and in series [7] was > 64 µg/mL each time. Also, the IC50 in series [8] came out at 10 nM.
On to `CC(C)[C@H](NC(=O)N[C@H](C(=O)N[C@@H](CCCCCCCc1ccc(-c2ccccc2)cc1)C(=O)NCCCN[C@H](C(=O)O)[C@H](O[C@@H]1O[C@H](CN)[C@@H](O)[C@H]1O)C1O[C@@H](n2ccc(=O)[nH]c2=O)[C@H](O)[C@@H]1O)[C@@H]1CCNC(=N)N1)C(=O)O` (single isomer, unassigned), for which the MIC came out at 8 µg/mL (≈ 7.21 µM) in series [1]; 4 µg/mL (≈ 3.6 µM) in series [2]; 4 µg/mL (≈ 3.6 µM) in series [3]; 4 µg/mL (≈ 3.6 µM) in series [4]; 16 µg/mL (≈ 14.4 µM) in series [5]; 4 µg/mL (≈ 3.6 µM) in series [7]. Further, in series [6], the Activity result was “Non-toxic”.
As to `CCCCCCCCCCCCCCC[C@@H](NC(=O)[C@@H](NC(=O)N[C@H](C(=O)O)C(C)C)[C@@H]1CCN=C(N)N1)C(=O)NCCCN[C@H](C(=O)O)[C@H](O[C@@H]1O[C@H](CN)[C@@H](O)[C@H]1O)C1O[C@@H](n2ccc(=O)[nH]c2=O)[C@H](O)[C@@H]1O` (single isomer, unassigned), the MIC in series [1] turned out to be 0.25 µg/mL (≈ 0.234 µM); in series [2] it was 0.5 µg/mL (≈ 0.467 µM); in series [3] it was 2 µg/mL (≈ 1.87 µM); in series [4], 4 µg/mL (≈ 3.74 µM); in series [5], 4 µg/mL (≈ 3.74 µM); in series [7], 2 µg/mL (≈ 1.87 µM). In addition, in series [8], the IC50 turned out to be 740 nM. Also, in series [6], the Activity result was “Non-toxic”.
As to `CCCCCCCCCCCCCCC[C@H](NC(=O)[C@@H](NC(=O)N[C@H](C(=O)O)C(C)C)[C@@H]1CCN=C(N)N1)C(=O)NCCCN[C@H](C(=O)O)[C@H](O[C@@H]1O[C@H](CN)[C@@H](O)[C@H]1O)C1O[C@@H](n2ccc(=O)[nH]c2=O)[C@H](O)[C@@H]1O` (single isomer, unassigned), the MIC came out at 2 µg/mL (≈ 1.87 µM) in series [1]; 4 µg/mL (≈ 3.74 µM) in series [2]; 4 µg/mL (≈ 3.74 µM) in series [3]; 4 µg/mL (≈ 3.74 µM) in series [4]; 4 µg/mL (≈ 3.74 µM) in series [5]; 2 µg/mL (≈ 1.87 µM) in series [7]. Also, the IC50 in series [8] came to 330 nM. In addition, in series [6], the Activity entry is recorded as “Non-toxic”.

These data come from ChEMBL document CHEMBL1777703, “Synthesis and Biological Evaluation of Muraymycin Analogues Active against Anti-Drug-Resistant Bacteria” (ACS Med Chem Lett, 2010).
